# Compounds with a hit are over-represented: about 2.2% of the library has one in this group of screens.
# Runt-CBFb FRET – inhibitors of RUNX1 Runt–CBFb binding, primary screen, biochemical, FRET, Cerulean-Runt, Venus-CBFb, uHTS | AID 1496, 2009 | Cerulean-Runt/Venus-CBFb FRET ratio 530/480, 1 h | Runt-related transcription factor 1 (Homo sapiens) + Core-binding factor subunit beta … | inhibition, % at 20 µM | actives 0.46% (n = 220,000);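 active = inhibition over about 50% at 20 µM in the single-dose screen, limit read from the data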;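 also: 0% = DMSO wells and 100% = excess unlabeled CBFb competitor control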
#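 Doses: 20 µM compound in 1% DMSO | Material: Cerulean-labeled Runt domain protein | Amount: Each fluorescent fusion protein 100 nM | Schedule: Two 1 h room-temperature incubations shielded from light | Measured by: FRET fluorescence | Evaluation: Loss of energy transfer signal | Controls: Unlabeled CBFb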
# RanGTP-Imp inh – inhibitors of RanGTP-importin-beta interaction, primary screen, biochemical, FRET, CFP-Ran, YFP-importin-beta, homogeneous | Ran GTPase (GTP-bound) - importin-beta complex | cell-free CFP-Ran/YFP-importin-beta FRET ratio | inhibition, % (no concentration beside the values) | actives 1.1% (n = 300,000) | AID 2216, 2009;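 active = more than half of the replicate wells show a fall in the fluorescence ratio signal beyond about 16%, limit read from the data, passing the limit was not always enough; inconclusive = exactly half of the replicate wells pass the set limit; inactive = fewer than half of replicates pass the limit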;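 also: 0% = DMSO wells and 100% = Ran loaded with GDP instead of GTP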
# Runt-SMMHC FRET – inhibitors of RUNX1 Runt–CBFb-SMMHC binding, primary screen, biochemical, FRET, Cerulean-Runt, Venus-CBFb-SMMHC, uHTS; Runt-related transcription factor 1 (Homo sapiens) + Core-binding factor subunit beta …; Cerulean-Runt/Venus-CBFb-SMMHC FRET ratio 530/480, 1 h; inhibition, % at 20 µM; actives 0.74% (n = 220,000); AID 1434, 2008;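 active = mean inhibition across duplicate retests at 20 µM reaching about 50%, limit read from the data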;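 also: 0% = DMSO wells and 100% = wells with excess untagged CBFb-SMMHC; inhibitors lower the FRET ratio by blocking Runt binding to CBFb-SMMHC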
# 14-3-3 Bad inh – inhibitors of 14-3-3 zeta/Bad binding, primary screen, biochemical, TR-FRET, bovine 14-3-3 zeta. actives 0.71% (n = 220,000). AID 781, 2007. TR-FRET 14-3-3zeta/Dy647-pBad peptide displacement, 1 h. 14-3-3 protein zeta/delta (Bos taurus), P63103. inhibition, % at 21.7 µM;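 active = inhibition above about 70%, limit read from the data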;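 also: 0% = full 14-3-3 plus peptide FRET controls and 100% = background without 14-3-3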
# Target sequence (P63103 whole entry, looked up): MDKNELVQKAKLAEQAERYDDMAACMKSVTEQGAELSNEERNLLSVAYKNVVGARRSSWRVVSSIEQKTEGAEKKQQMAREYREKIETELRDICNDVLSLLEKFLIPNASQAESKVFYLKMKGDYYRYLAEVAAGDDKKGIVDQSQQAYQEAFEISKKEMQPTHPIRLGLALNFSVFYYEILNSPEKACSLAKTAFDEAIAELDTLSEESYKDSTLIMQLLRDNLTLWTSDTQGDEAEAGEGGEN
# Tb hexokinase – Trypanosoma brucei hexokinase 1 inhibitors, primary screen, biochemical, G6PDH-coupled NADH absorbance, MLSCN library; actives 0.11% (n = 220,000); hexokinase 1 [Trypanosoma brucei]; recombinant TbHK1, G6PDH-coupled NADH A340; AID 1430, 2008; inhibition, % at 10 µM;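 active = inhibition of 50% or more in the single-dose primary screen; inactive = inhibition below 50%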
# Hck-Nef inh – inhibitors of Nef-activated human Hck kinase, primary screen, biochemical, Z-Lyte FRET, 384-well, Hck-YEEI; Tyrosine-protein kinase HCK (Homo sapiens), P08631; Recombinant Hck-YEEI plus Nef, Z-Lyte FRET kinase assay; inhibition, % at 20 µM; actives 0.68% (n = 220,000);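 active = Hck-Nef kinase inhibition above about 50%, limit read from the data; inactive = inhibition below that limit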;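 also: 0% = DMSO with Hck plus Nef and 100% = Hck alone without Nef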
# Numbers without * were called inactive; ? = inconclusive; nt = not tested or not shown; + = active, no number; [ ] = another dose, or the depositor's remark.
SMILES,Runt-CBFb FRET,RanGTP-Imp inh,Runt-SMMHC FRET,14-3-3 Bad inh,Tb hexokinase,Hck-Nef inh
O=C(NCc1ccco1)c1cc2ccccc2o1,-2.8,-1.1,1.8,-1.6,1.4,0.3
COC(=O)[C@@H]1Cc2c([nH]c3ccccc23)C2CCC(=O)N21 (stereo not given in full),nt,0.7,nt,nt,nt,nt
O=C(c1ccco1)[C@@H]1[C@@H]2C(=O)N(c3ccc(F)cc3)C(=O)[C@@H]2C2c3ccccc3C=CN21 (stereo not given in full),-12.9,45.3*,-44.8,-8.4,-10.4,0.9
CCOc1ccc(Nc2nc(CC(=O)OC)cc(=O)[nH]2)cc1,-1.6,2.0,-7.9,89.4*,1.6,13.3
COc1cccc(C(=O)N2CCC(n3nccc3NC(=O)C(OC)c3ccccc3)CC2)c1 (stereo not given),nt,-0.6,nt,nt,nt,nt
CC(OC(=O)/C(C#N)=C/c1ccc(N(C)C)cc1)C(=O)N(C)c1ccccc1 (stereo not given),nt,92.2*,nt,nt,nt,nt
COc1ccc(C2=CC(c3c(C)nn(-c4ccccc4)c3Cl)n3nnnc3N2)cc1OC (stereo not given),30.7,nt,86.1*,1.9,-13.9,2.2
OC1CCCN(Cc2ccc3ccc4cccc5ccc2c3c45)C1 (stereo not given),nt,41.2*,9.2,-4.4,-38.9,2.9
Cc1ccc2nc(-c3ccncc3)c(NC3CCCCC3)n2c1,-4.2,-1.2,-21.3,-4.4,-6.4,-3.1
CCOc1ccc(CO/N=C/c2c(C)[nH]c(=O)[nH]c2=O)cc1,nt,-2.1,-2.2,-19.6,-5.5,-4.1
Cc1ccc2cc(C#N)c(NCCNC(=O)C3CCC3)nc2c1C,37.9,19.3*,78.3*,nt,2.9,8.0
COc1ccc(CCn2c(=N)c(C(=O)NCc3ccco3)cc3c(=O)n4ccccc4nc32)cc1,87.4*,21.9*,0.7,0.8,3.4,11.8
O=C(NCc1ccc(F)cc1)C1CCN(c2cnccn2)CC1,-0.1,3.7,-2.8,-1.4,-14.9,19.0
CCOc1ccc(NC(=O)/C(C#N)=C/c2cn(CC(=O)O)c3ccccc23)cc1,nt,3.3,nt,nt,nt,nt
CCOCCCn1c(=N)c(C(=O)NCCN2CCOCC2)cc2c(=O)n3cccc(C)c3nc21,nt,nt,nt,-14.7,-15.2,132.9*
N#Cc1ccc(Oc2cnccn2)cc1,nt,26.7*,nt,nt,nt,nt
Cc1ccc(S(=O)(=O)NC(=O)NCCCN2CCOCC2)cc1,nt,-1.0,nt,nt,nt,nt
COc1cccc(-c2c3c([nH]c(=O)c2C#N)CCc2cc(OC)ccc2-3)c1,89.3*,93.9*,80.2*,1.1,-12.1,1.4
OC1CCCN(Cc2cn(Cc3ccccc3)nc2-c2cc3ccccc3o2)C1 (stereo not given),0.6,3.2,0.6,-7.2,6.0,16.3
CCOc1ncccc1C(=O)Nc1nc(SC)ns1,0.7,?,2.9,-0.7,-6.6,-9.7
COc1ccc(N2C(=O)CC(S/C(N)=N/N=C/c3ccnc4ccccc34)C2=O)cc1 (stereo not given),-4.2,-2.0,-7.3,75.4*[fluorescence artefact?],-25.5,31.1
Cc1cc(-n2c(=O)c(C#N)cc3c(=O)n4ccccc4nc32)no1,12.5,161.4*,65.3*,-3.9,-3.0,+
Cc1ccc(C)c(C(=O)CSc2nc(C)cc(=O)[nH]2)c1,nt,-2.4,nt,nt,nt,nt
CC1CC1c1ccc(/C=C(\C#N)C(=O)Nc2cc(Cl)ccc2Cl)o1 (stereo not given),-17.9,23.8*,-37.1,15.2,-9.0,0.0
COc1ccc2cc(-c3cc(C(=O)OCC(=O)NC4CCS(=O)(=O)C4)c4ccccc4n3)ccc2c1 (stereo not given),-8.7,23.9*,79.2*,-3.5,-2.8,15.3

# From PubChem BioAssay
